Results taken from ChEMBL document CHEMBL1156933, “Studies of benzothiophene template as potent factor IXa (FIXa) inhibitors in thrombosis” (J Med Chem, 2010).

Experiments:
Coagulation factor IX = Coagulation factor IX (Homo sapiens, UniProt P00740); experiment: Inhibition of human recombinant factor 9a by amidolytic assay
Coagulation factor X = Coagulation factor X (Homo sapiens, UniProt P00742); experiment: Inhibition of factor 10 by amidolytic assay
Outline: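 Done by a previously published literature method. IC50 values are the mean of at least three experiments, with variation among results under 10%.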

Coagulation factor IX, sequence (P00740 47-191 limits assumed): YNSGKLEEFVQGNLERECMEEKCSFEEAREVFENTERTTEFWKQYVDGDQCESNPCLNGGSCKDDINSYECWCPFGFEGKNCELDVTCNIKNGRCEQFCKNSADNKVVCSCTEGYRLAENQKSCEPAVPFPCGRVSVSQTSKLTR
Coagulation factor IX, sequence (P00740 227-461 limits assumed): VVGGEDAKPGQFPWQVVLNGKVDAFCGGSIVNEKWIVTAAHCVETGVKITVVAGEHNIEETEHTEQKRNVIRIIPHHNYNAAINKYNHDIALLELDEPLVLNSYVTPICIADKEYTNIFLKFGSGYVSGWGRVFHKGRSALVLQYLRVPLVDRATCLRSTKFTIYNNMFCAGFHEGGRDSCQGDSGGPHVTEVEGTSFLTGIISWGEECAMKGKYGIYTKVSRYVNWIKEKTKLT
Coagulation factor X, sequence (P00742 41-179 limits assumed): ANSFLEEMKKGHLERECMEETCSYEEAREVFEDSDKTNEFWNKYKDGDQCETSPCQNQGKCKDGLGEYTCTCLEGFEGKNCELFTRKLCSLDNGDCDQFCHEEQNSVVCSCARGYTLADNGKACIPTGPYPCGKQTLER
Coagulation factor X, sequence (P00742 235-488 limits assumed): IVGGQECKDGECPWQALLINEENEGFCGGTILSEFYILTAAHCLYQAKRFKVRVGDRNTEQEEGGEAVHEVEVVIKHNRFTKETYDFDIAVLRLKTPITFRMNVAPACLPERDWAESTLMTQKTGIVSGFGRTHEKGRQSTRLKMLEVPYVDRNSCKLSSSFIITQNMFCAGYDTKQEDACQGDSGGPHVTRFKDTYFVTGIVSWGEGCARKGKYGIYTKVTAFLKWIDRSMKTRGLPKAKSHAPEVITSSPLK

Ki (Coagulation factor IX) [µM] | Ki (Coagulation factor X) [µM] | Structure (SMILES)
0.45 | 5.7 | N=C(N)c1cc2ccc(OCc3ccc(F)c(F)c3)cc2s1
0.45 | 2.9 | N=C(N)c1cc2ccc(OCc3ccc(Cl)cc3)cc2s1
1.05 | 3.35 | N=C(N)c1cc2ccc(OCc3cccnc3)cc2s1
0.35 | 1.15 | N=C(N)c1cc2ccc(OCc3cccs3)cc2s1
11.3 | – | CC(Oc1ccc2cc(C(=N)N)sc2c1)c1ccc(F)cc1 (stereo unspecified)
7.2 | – | N=C(N)c1cc2ccc(OCc3ccccc3Cl)cc2s1
3.8 | 0.6 | CCOC(=O)COc1ccc2cc(C(=N)N)sc2c1
26.9 | – | COc1ccccc1COc1ccc2cc(C(=N)N)sc2c1
11.3 | – | COC(=O)c1ccc(COc2ccc3cc(C(=N)N)sc3c2)cc1
21.6 | – | N=C(N)c1cc2ccc(OCCc3ccccc3)cc2s1
0.9 | 7.9 | Cc1ccc(COc2ccc3cc(C(=N)N)sc3c2)cc1

More lines, now with the values behind:

Structure (SMILES) | Ki (Coagulation factor IX) [µM] | Ki (Coagulation factor X) [µM]
N=C(N)c1cc2cc(-c3ccccc3)ccc2s1 | 8 | –
N=C(N)c1cc2c(-c3ccccc3)cccc2s1 | 1.6 | –
COC(=O)CC(Oc1ccc2cc(C(=N)N)sc2c1)c1ccc(Cl)cc1 (stereo unspecified) | 0.028 | 0.033
N=C(N)c1cc2c(OCc3ccccc3)cccc2s1 | 1.5 | 6
COc1ccc(-c2ccc3sc(C(=N)N)cc3c2)cc1OC | 5.9 | 11.9
COc1ccc(-c2ccc3cc(C(=N)N)sc3c2)cc1OC | 24.2 | –
N=C(N)c1cc2c(I)cccc2s1 | 0.95 | 22
CCOC(=O)COc1cccc2sc(C(=N)N)cc12 | 11.9 | –
N=C(N)c1cc2c(OCc3nc4ccccc4s3)cccc2s1 | 0.8 | 2.6
